According to ChEMBL document CHEMBL1833876 (J Med Chem, 2011):
Calls of active or inactive are those of the source. The rule behind the calls is not given here.

How the values were obtained:
[1] = target: T1, Reduced folate transporter (Homo sapiens) (UniProt P41440); test: Inhibition of human RFC-mediated [3H]MTX uptake in chinese hamster PC43-10 cells at 10 uM after 2 mins relative to control; assay type: cell-based
T1 sequence (whole entry): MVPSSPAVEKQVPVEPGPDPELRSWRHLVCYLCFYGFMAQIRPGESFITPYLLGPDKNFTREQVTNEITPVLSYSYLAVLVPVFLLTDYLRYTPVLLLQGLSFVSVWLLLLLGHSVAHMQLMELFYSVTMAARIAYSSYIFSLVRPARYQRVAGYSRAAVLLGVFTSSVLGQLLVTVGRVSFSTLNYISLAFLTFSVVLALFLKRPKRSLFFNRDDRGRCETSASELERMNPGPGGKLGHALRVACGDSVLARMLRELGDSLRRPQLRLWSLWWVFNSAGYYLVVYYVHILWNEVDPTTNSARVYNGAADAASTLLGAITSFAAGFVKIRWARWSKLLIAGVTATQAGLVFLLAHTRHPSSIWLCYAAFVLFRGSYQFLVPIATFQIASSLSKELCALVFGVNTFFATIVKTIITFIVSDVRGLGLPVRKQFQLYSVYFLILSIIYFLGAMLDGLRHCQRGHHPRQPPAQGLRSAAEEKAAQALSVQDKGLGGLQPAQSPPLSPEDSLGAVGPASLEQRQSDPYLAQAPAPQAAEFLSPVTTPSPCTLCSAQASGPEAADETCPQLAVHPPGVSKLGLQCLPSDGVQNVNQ
Outline: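 PC43-10 (hRFC) cells were suspended in Hank's balanced salts. […] Results were expressed per mg protein, and percent inhibition was taken versus control uptake.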

[2] = Antiproliferative activity against chinese hamster PC43-10 expressing human RFC assessed as reduction of viable cells after 96 hrs; assay type: functional; settings: Cricetulus griseus, PC43-10, 96 h
[3] = system: IGROV-1; test: Antiproliferative activity against human IGROV1 cells expressing human RFC, FRalpha and PCFT assessed as reduction of viable cells after 96 hrs in the presence of 200 nM folic acid; assay type: functional, cell-based; settings: IGROV-1, 96 h
Outline: (§1)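 Same 96 h CellTiter-blue proliferation set-up in folate-free RPMI/10% dFBS with 2 nM leucovorin. Run in parallel incubations that included 200 nM folic acid alongside the antifolate, to establish FR-dependent uptake.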

[4] = system: KB; test: Antiproliferative activity against human KB cells expressing human RFC, FRalpha and PCFT assessed as reduction of viable cells after 96 hrs in the presence of 200 nM folic acid; assay type: functional, cell-based; outline: as §1
[5] = Antiproliferative activity against chinese hamster D4 cells expressing human FRbeta assessed as reduction of viable cells after 96 hrs in the presence of 200 nM folic acid; assay type: functional, cell-based; settings: Cricetulus griseus, D4, 96 h; outline: as §1
[6] = system: IGROV-1; test: Antiproliferative activity against human IGROV1 cells expressing human RFC, FRalpha and PCFT assessed as reduction of viable cells after 96 hrs; assay type: functional, cell-based; settings: IGROV-1, 96 h
[7] = Antiproliferative activity against chinese hamster R2(VC) cells assessed as reduction of viable cells after 96 hrs; settings: Cricetulus griseus
[8] = target: Folate receptor beta (Homo sapiens) (UniProt P14207); test: Displacement of [3H]-folic acid from human FRbeta expressed in chinese hamster D4 cells after 15 mins; assay type: cell-based
[9] = target: Folate receptor alpha (Homo sapiens) (UniProt P15328); test: Displacement of [3H]-folic acid from human FRaplha expressed in chinese hamster RT16 cells after 15 mins; assay type: cell-based
[10] = system: R2; test: Antiproliferative activity against chinese hamster R2 cells expressing human PCFT assessed as reduction of viable cells after 96 hrs; assay type: functional, cell-based; settings: Cricetulus griseus, R2, 96 h
[11] = Antiproliferative activity against chinese hamster RT16 cells expressing human FRalpha assessed as reduction of viable cells after 96 hrs; assay type: functional, cell-based; settings: Cricetulus griseus, RT16, 96 h
[12] = system: R2; test: Antiproliferative activity against chinese hamster R2 cells assessed as reduction of viable cells after 96 hrs; settings: Cricetulus griseus, R2, 96 h
[13] = Antiproliferative activity against chinese hamster D4 cells expressing human FRbeta assessed as reduction of viable cells after 96 hrs; assay type: functional, cell-based; settings: Cricetulus griseus, D4, 96 h
[14] = system: KB; test: Antiproliferative activity against human KB cells expressing human RFC, FRalpha and PCFT assessed as reduction of viable cells after 96 hrs; assay type: functional, cell-based
[15] = Antiproliferative activity against chinese hamster RT16 cells expressing human FRalpha assessed as reduction of viable cells after 96 hrs in the presence of 200 nM folic acid; assay type: functional, cell-based; settings: Cricetulus griseus, RT16, 96 h; outline: as §1
[16] = system: IGROV-1; test: Antitumor activity against human IGROV1 cells expressing human RFC, FRalpha and PCFT xenografted in SCID mouse assessed as log cell kill at 180 mg/kg, iv administered on days 3, 7, 11, 15, and 19 postimplantation; assay type: functional
Outline: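 Female ICR SCID mice, 10 weeks old, on a folate-deficient diet from 24 days before implant. Bilateral subcutaneous IGROV1 tumour fragments (30–60 mg, by trocar); mice pooled, then randomised. IV dosing on days 3, 7, 11, 15 and 19. Mice weighed daily; tumours measured by caliper 2–3 times weekly; mice sacrificed at 1500 mg tumour burden. Weight-loss nadir and recovery recorded.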

[17] = system: R2; test: Decrease in intracellular ATP concentration in chinese hamster R2 cells expressing human PCFT at 1 uM after 24 hrs by HPLC relative to control at pH 6.8; assay type: functional, Cricetulus griseus; parameters: scale not given: the % may be the effect or the level left
Outline: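 R2/hPCFT4 CHO cells seeded in folate-free RPMI 1640 with 10% dialysed FBS and 25 nM leucovorin (pH 7.2). After 24 h, switched to the same medium buffered to pH 6.8 with 25 mM PIPES/25 mM HEPES. Drug at 1 µM, or vehicle (0.5% DMSO or H2O), for 24 h. Nucleotides extracted; ATP quantified by HPLC against vehicle control.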

[18] = target: T2, Proton-coupled folate transporter (Homo sapiens) (UniProt Q96NT5); test: Inhibition of human PCFT-mediated [3H]MTX uptake ectopically expressed in chinese hamster R2 cells at 10 uM at pH 5.5 to 7.2; assay type: cell-based
T2 sequence (whole entry): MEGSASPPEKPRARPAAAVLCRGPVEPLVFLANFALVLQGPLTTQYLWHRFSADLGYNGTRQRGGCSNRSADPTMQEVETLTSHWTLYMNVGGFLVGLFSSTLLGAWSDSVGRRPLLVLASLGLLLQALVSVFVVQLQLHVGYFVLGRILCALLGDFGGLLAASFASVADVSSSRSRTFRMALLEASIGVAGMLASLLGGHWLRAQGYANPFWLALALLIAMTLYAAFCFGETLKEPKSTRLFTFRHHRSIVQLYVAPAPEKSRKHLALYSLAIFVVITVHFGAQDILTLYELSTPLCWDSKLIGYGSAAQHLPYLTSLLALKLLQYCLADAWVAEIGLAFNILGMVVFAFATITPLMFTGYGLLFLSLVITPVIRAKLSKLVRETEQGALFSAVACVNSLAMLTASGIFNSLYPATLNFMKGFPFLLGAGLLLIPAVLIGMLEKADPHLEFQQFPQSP

[19] = target: T2, Proton-coupled folate transporter (Homo sapiens); test: Inhibition of human PCFT-mediated [3H]MTX uptake expressed in chinese hamster R2 cells at pH 5.5 by dixon plot analysis relative to PMX; assay type: cell-based; settings: concentration not given here
[20] = target: T2, Proton-coupled folate transporter (Homo sapiens); test: Inhibition of human PCFT-mediated [3H]MTX uptake expressed in chinese hamster R2 cells at pH 6.8 […] relative to PMX; assay type: cell-based; settings: concentration not given here
[21] = target: T2, Proton-coupled folate transporter (Homo sapiens); test: Induction of current in human PCFT expressed in xenopus oocyte at 5 uM at holding potential -90 mV by voltage clamp assay
[22] = system: R2; test: Antiproliferative activity against chinese hamster R2 cells expressing human PCFT assessed as growth inhibition in the presence of 60 uM adenosine and 10 uM thymidine; assay type: functional, cell-based; settings: Cricetulus griseus
Outline: (§2)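 R2/hPCFT4 cells were grown in folate-free RPMI with 25 nM leucovorin and 10% dFBS and exposed to antifolate for up to 96 h. Rescue co-incubations used thymidine (10 µM), adenosine (60 µM) and AICA (320 µM), alone or combined. Viability was read by CellTiter-blue.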

[23] = system: R2; test: Antiproliferative activity against chinese hamster R2 cells expressing human PCFT assessed as growth inhibition at <50 nM in the presence of 10 uM thymidine; assay type: functional, cell-based; settings: Cricetulus griseus; outline: as §2
[24] = system: R2; test: Antiproliferative activity against chinese hamster R2 cells expressing human PCFT assessed as growth inhibition in the presence of 10 uM thymidine and 320 uM AICA; assay type: functional, cell-based; settings: Cricetulus griseus; outline: as §2
[25] = system: R2; test: Inhibition of GARFTase in chinese hamster R2 cells expressing human PCFT assessed as incorporation of [14C]glycine into [14C]formyl GAR in the presence of 4 uM azaserine; assay type: cell-based; settings: Cricetulus griseus
[26] = system: R2; test: Antiproliferative activity against chinese hamster R2 cells expressing human PCFT assessed as growth inhibition in the presence of 60 uM adenosine; assay type: functional, cell-based; settings: Cricetulus griseus; outline: as §2

Folate receptor beta (Homo sapiens), sequence (P14207 17-230 limits assumed): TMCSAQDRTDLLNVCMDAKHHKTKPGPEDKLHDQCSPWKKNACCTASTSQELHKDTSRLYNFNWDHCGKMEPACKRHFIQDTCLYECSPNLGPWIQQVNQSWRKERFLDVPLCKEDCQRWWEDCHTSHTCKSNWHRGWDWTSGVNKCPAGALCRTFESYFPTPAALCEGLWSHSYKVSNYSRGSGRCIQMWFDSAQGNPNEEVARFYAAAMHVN
Folate receptor alpha (Homo sapiens), sequence (P15328 25-234 limits assumed): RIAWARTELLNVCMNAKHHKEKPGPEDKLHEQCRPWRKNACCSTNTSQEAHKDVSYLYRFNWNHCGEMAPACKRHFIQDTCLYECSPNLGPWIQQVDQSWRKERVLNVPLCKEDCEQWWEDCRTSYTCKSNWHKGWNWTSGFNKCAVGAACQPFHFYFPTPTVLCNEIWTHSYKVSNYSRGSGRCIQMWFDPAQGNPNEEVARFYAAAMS

Compound	inhibition [1]	IC50 [4] [µM]	IC50 [2] [µM]	IC50 [3] [µM]	IC50 [7] [µM]	IC50 [10] [µM]	IC50 [12] [µM]	IC50 [15] [µM]	Activity [17] [%]	also measured
Nc1nc(=O)c2c([nH]1)NCC(CNc1ccc(C(=O)N[C@@H](CCC(=O)O)C(=O)O)cc1)N2C=O (mixture of isomers)	Active	–	–	–	–	–	–	–	–	–
Nc1nc2[nH]c(CCCCc3ccc(C(=O)N[C@@H](CCC(=O)O)C(=O)O)s3)cc2c(=O)[nH]1	Active	> 1	> 1	> 1	> 1	–	> 1	> 1	90	IC50 [5]: > 1 µM; LCK [16]: 2.3; inhibition [18]: Active; inhibition [19]: 35%; inhibition [20]: 18%; Activity [21]: Active
Nc1nc2c(c(=O)[nH]1)C[C@@H](CCc1ccc(C(=O)N[C@@H](CCC(=O)O)C(=O)O)cc1)CN2 [LOMETREXOL]	Active	–	–	–	> 1	0.038	–	> 0.188	76	inhibition [25]: Active
CN(Cc1cnc2nc(N)nc(N)c2n1)c1ccc(C(=O)N[C@@H](CCC(=O)O)C(=O)O)cc1 [METHOTREXATE]	–	–	–	–	> 1	–	–	–	–	–
Cc1nc(=O)c2cc(CN(C)c3ccc(C(=O)N[C@@H](CCC(=O)O)C(=O)O)s3)ccc2[nH]1 [RALTITREXED]	Active	–	–	–	–	–	–	–	–	–
Nc1nc(N)c2nc(CNc3ccc(C(=O)N[C@@H](CCCNC(=O)c4ccccc4C(=O)O)C(=O)O)cc3)cnc2n1 [TALOTREXIN]	Active	–	–	–	> 1	> 1	> 1	–	–	inhibition [18]: inactive

Now from value to compound, other results behind:

inhibition [1]	IC50 [4] [µM]	Compound	IC50 [2] [µM]	IC50 [3] [µM]	IC50 [7] [µM]	IC50 [10] [µM]	IC50 [12] [µM]	IC50 [15] [µM]	Activity [17] [%]	also measured
Active	> 1	Nc1nc2[nH]c(CCc3ccc(C(=O)N[C@@H](CCC(=O)O)C(=O)O)s3)cc2c(=O)[nH]1	> 1	> 1	> 1	0.135	> 1	> 1	–	IC50 [5]: > 1 µM; IC50 [6]: 0.123 µM; inhibition [8]: inactive; inhibition [9]: inactive; IC50 [11]: 0.0389 µM; IC50 [13]: 0.00658 µM; IC50 [14]: 0.00322 µM
Active	–	Nc1nc2[nH]cc(CCc3ccc(C(=O)N[C@@H](CCC(=O)O)C(=O)O)cc3)c2c(=O)[nH]1 [PEMETREXED]	–	–	–	–	–	–	17	Activity [22]: inactive; Activity [23]: inactive; Activity [24]: Active; inhibition [25]: Active; Activity [26]: Active
–	> 1	Nc1nc2[nH]c(Cc3ccc(C(=O)N[C@@H](CCC(=O)O)C(=O)O)s3)cc2c(=O)[nH]1	> 1	> 1	> 1	0.291	> 1	> 1	–	IC50 [6]: > 1 µM; IC50 [11]: 0.122 µM; IC50 [14]: 0.0419 µM
